MrgX1 PAM: positive allosteric modulators of MrgX1, primary screen, HEK293 cells, Fluo-4 calcium flux | FDSS; active compounds read high | AID 588675, 2011 | B-score at 10 µM | hit rate 0.63% among 310,000;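 active = plate-corrected calcium response at least 3 library SD above typical, normal starting fluorescence, not activating the receptor alone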;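 note: compound read alongside a low EC10 to EC30 dose of BAM8-22 agonist; peak minus trough fluorescence over baseline measured at the second addition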
Target sequence (Q96LB2 whole entry, looked up): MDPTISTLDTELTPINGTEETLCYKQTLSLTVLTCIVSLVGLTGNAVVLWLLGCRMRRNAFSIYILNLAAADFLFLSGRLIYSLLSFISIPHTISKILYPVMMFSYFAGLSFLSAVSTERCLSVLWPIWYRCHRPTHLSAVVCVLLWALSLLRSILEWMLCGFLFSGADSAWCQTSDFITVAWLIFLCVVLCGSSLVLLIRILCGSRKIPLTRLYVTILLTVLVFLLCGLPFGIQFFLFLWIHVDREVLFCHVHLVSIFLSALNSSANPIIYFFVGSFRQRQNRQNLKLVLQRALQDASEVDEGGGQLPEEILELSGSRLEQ
RGS4 act: RGS4 potentiators or activators, primary screen, cell-based, HEK293 M3R inducible RGS4, calcium flux. hit rate 0.92% among 310,000. B-score at 10 µM. carbachol calcium flux Fluo4; active compounds read low. AID 463111, 2010;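 active = B-score of the integrated calcium signal more than 4 SD below the library mean, with starting fluorescence not abnormally high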;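 note: negative B-score means reduced calcium response which marks RGS4 activation or potentiation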
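Material: M3R-expressing HEK293 line, RGS4 induced by doxycycline | Schedule: Overnight RGS4 induction, 30 min dye load 37 °C, 20 min compound RT | Measured by: Fluo4 fluorescence kinetic imaging of calcium | Read-out: Integrated calcium ratio converted to B score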
MrgX1 agonist: agonists of human MrgX1 receptor, primary screen, HEK293 cells, Fluo-4 calcium flux; AID 588627, 2011; Fluo-4 calcium fluorescence, agonist mode; active compounds read high; Mas-related G-protein coupled receptor member X1 (Homo sapiens), Q96LB2; hit rate 0.44% among 310,000; B-score at 10 µM;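 active = calcium response B-score plate-corrected fluorescence ratio at least 3 library SD, with starting fluorescence B-score inside 5 SD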
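Material: MrgX1-expressing HEK293 cells / Dosing: compound as first of three additions / Incubation: overnight seeding, then 1 h dark dye loading / Signal: Fluo-4 NW calcium fluorescence / Evaluation: B-scored fluorescence response ratio / Benchmarks: positive and negative control wells on each plate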
MrgX1 antagonist: antagonists of human MrgX1 receptor, primary screen, HEK293 cells, Fluo-4 calcium flux; BAM8-22 antagonism; active compounds read low; B-score at 10 µM; hit rate 1.3% among 310,000; AID 588676, 2011; Mas-related G-protein coupled receptor member X1 (Homo sapiens), Q96LB2;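 active = calcium-response B-score plate-corrected more than 3 library SD below zero, starting fluorescence within 5 deviations, no agonist response on first addition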;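 note: peak minus trough fluorescence over baseline after final BAM8-22 challenge near maximal dose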
RGS4 block: RGS4 inhibitors, primary screen, cell-based, HEK293 M3R inducible RGS4, calcium flux. Regulator of G-protein signaling 4 (Homo sapiens), P49798. Fluo-4 calcium flux; active compounds read high; triggered by carbachol at its EC20. B-score at 10 µM. hit rate 0.45% among 310,000. AID 463165, 2010;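 active = B-score, a plate-corrected calcium signal, over three deviations above library mean, with baseline fluorescence within five deviations of library mean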;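 note: RGS4 expression induced by doxycycline in cells with stable M3 receptor; B-score is computed from the integrated fluorescence ratio over baseline after carbachol; higher B-score means a larger calcium signal and so more RGS4 inhibition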
Target sequence (P49798 whole entry, looked up): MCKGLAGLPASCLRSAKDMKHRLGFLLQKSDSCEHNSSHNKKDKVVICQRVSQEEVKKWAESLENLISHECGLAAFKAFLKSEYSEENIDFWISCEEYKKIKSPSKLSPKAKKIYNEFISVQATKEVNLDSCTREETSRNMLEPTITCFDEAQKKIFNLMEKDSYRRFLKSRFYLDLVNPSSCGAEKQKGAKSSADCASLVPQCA
MrgX1 PAM conf: MrgX1 positive allosteric modulators, duplicate retest, confirmation, HEK293 cells, Fluo-4 calcium flux; shares compounds with MrgX1 PAM; Fluo-4 calcium fluorescence, FDSS; activation (ratio percentage), % at 10 µM; hit rate 13% among 1,200; AID 602413, 2012;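 active = ratio at least 3 SD above the weak peptide control, stable starting fluorescence, no direct agonism earlier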;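 note: compound followed by low BAM8-22 agonist challenge near EC20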
HEK293 Ca flux: nonspecific calcium signal in parental HEK293, confirmation, counter-screen for MrgX1 antagonist project, parental HEK293 cells, Fluo-4 calcium flux; AID 624111, 2012; shares compounds with MrgX1 antagonist; hit rate 2% among 4,000; fluorescence ratio F(max-min)/F0 at 10 µM; Fluo-4 calcium fluorescence, FDSS;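 active = duplicate-averaged calcium fluorescence ratio at least three times the standard deviation of buffer wells, a nonspecific response in parental cells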
HEK293 Ca counter: calcium response in parental HEK293 cells, primary screen, counter-screen for MrgX1 allosteric activator project, cell-based, Fluo-4 calcium flux, duplicate | shares compounds with MrgX1 antagonist | Fluo-4 fluorescence ratio; active compounds read high | fluorescence ratio F(max-min)/F0 at 10 µM | hit rate 0.4% among 4,000 | AID 624114, 2012;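 active = calcium fluorescence ratio, averaged over duplicates, at least 3 SD of the buffer-well ratio, meaning a nonspecific response in receptor-free cells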;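 note: untransfected parental HEK293 lacking MrgX1 used as counterscreen for MrgX1 allosteric activators; fluorescence change taken during the second addition on a kinetic imager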
HEK293 Ca cntr2: calcium response in parental HEK293 cells, primary screen, counter-screen for MrgX1 agonist project, cell-based, Fluo-4 calcium flux, duplicate, agonist mode. shares compounds with MrgX1 antagonist. Fluo-4 calcium fluorescence (FDSS); active compounds read high. fluorescence ratio F(max-min)/F0 at 10 µM. hit rate 8.7% among 4,000. AID 624115, 2012;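 active = calcium fluorescence ratio at least three times the spread of buffer wells, meaning a non-specific response in parental cells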
Active calls of the source: *; i = inactive; · = not tested or not shown. This is a sample that favours compounds with a hit; in the whole collection about 3.5% have one here.

SMILES	MrgX1 PAM	RGS4 act	MrgX1 agonist	MrgX1 antagonist	RGS4 block	MrgX1 PAM conf	HEK293 Ca flux	HEK293 Ca counter	HEK293 Ca cntr2
CC(C)Oc1ccccc1/C=N/NC(=O)C1CC1	i	i	i	i	i	·	·	·	·
NCCCC[C@H]1CN=C(N)N1CCc1cccc2ccccc12	33*	i	i	i	i	i	i	i	i
CC1=C(C(N)=O)C(c2ccc(Cl)cc2)n2nc(CCCO)nc2N1 (stereo not drawn)	i	i	i	i	i	·	·	·	·
NC(=O)c1sc(-c2ccsc2)cc1NS(=O)(=O)c1ccc(C(F)(F)F)cc1	i	i	i	i	i	·	·	·	·
Cc1ccc(Nc2c(-c3ccccn3)nc3cccc(C)n23)cc1	i	i	i	i	i	·	·	·	·
O=[N+]([O-])c1ccc(Oc2ccc(S(=O)(=O)Nc3ccccc3)cc2)cc1	i	i	i	i	i	·	·	·	·
Cc1nc(Oc2ccccc2)c2oc3ccccc3c2n1	34*	i	i	i	i	25%*	i	i	i
CCc1ccc(OCC(=O)Nc2ccc(S(=O)(=O)Nc3cc(C)on3)cc2)c(Br)c1	i	i	i	i	i	·	·	·	·
CCOC(=O)C1=C(C)N(CCCC(=O)O)C(=O)NC1c1cc2ccccc2c2ccccc12 (stereo not drawn)	i	i	i	i	i	·	·	·	·
COc1ccc(Nc2cc(C)c3ccccc3n2)cc1	16*	i	i	i	i	18%*	i	i	i
Fc1cccc2sc(Nc3nnc(-c4ccco4)o3)nc12	12*	i	i	i	i	i	i	i	i
Cc1ccc(S(=O)(=O)NC(=S)NC2CCCCC2)cc1	10*	i	i	i	i	i	i	i	i
OC(CN1CCCCC1)Cn1c2ccc(Cl)cc2c2cc(Cl)ccc21 (stereo not drawn)	6.7*	i	i	i	i	i	i	i	i
Cc1ccc(C(=O)Nc2ccccc2N2CCCC2)cc1	i	i	i	i	i	·	·	·	·
COC(=O)c1ccc(N2C(=O)CC(Sc3n[nH]c(C)n3)C2=O)cc1 (stereo not drawn)	7.8*	i	i	i	i	i	i	i	i
CCc1cc(C(=O)Nc2cc(S(=O)(=O)N(C)C)ccc2C)sc1C	8.4*	i	i	i	i	i	i	i	i
CS(=O)(=O)N(Cc1cc2ccccc2[nH]c1=O)C1CCCCC1	6.8*	i	i	i	i	i	i	i	i
CCc1ccc(C(=O)NNC(=O)c2cccc(N3C(=O)CCC3=O)c2)cc1	i	i	i	i	i	·	·	·	·
S=C(Nc1ccc(Cl)cc1)NC1CC2CCC(C1)N2Cc1ccccc1 (stereo not drawn)	i	i	i	i	i	·	·	·	·
COCC(=O)Nc1ccc2c(c1)OCC(=O)N2Cc1ccc(C)cc1	i	i	i	i	i	·	·	·	·
O=C(Nc1cccc(Cl)c1)c1cc(-c2ccco2)on1	8*	i	i	i	i	i	i	i	i
CC1=CC(C)C(/C=N/N=C(N)N)C(C)C1 (stereo not drawn)	24*	i	i	i	i	i	i	i	i
Cc1ccccc1-n1ncc2c1CC(C)(C)CC2NC(=O)c1snnc1C (stereo not drawn)	10*	i	i	i	i	7.8%*	i	i	i
COc1cccc(C(=O)Nc2nnc(-c3ccc(Cl)cc3)o2)c1	8.4*	i	i	i	i	i	i	i	i
Cc1cccc(CN2C(=O)/C(=C\c3ccc(C(=O)NCCCN4CCN(C)CC4)cc3)Oc3ccccc32)c1	i	i	i	i	i	·	·	·	·
SMILES	MrgX1 PAM	RGS4 act	MrgX1 agonist	MrgX1 antagonist	RGS4 block	MrgX1 PAM conf	HEK293 Ca flux	HEK293 Ca counter	HEK293 Ca cntr2
O=C(c1cccc(Cl)c1)N1CCCc2ccccc21	i	i	i	i	i	·	·	·	·
Cc1ccc(N(C)C(=O)c2cnn(-c3ccccc3)c2C)c(C)c1	i	i	i	i	i	·	·	·	·
Cc1oc2ccc(O)cc2c1C(=O)c1ccc(F)cc1	6.8*	i	i	i	i	i	i	i	i
COc1ccc(C(=O)NC2CCCc3ccccc32)cc1S(=O)(=O)N1CCOCC1 (stereo not drawn)	i	i	i	i	i	·	·	·	·
c1ccc(Sc2ncnc3c2oc2ccccc23)cc1	12*	i	i	i	i	22%*	i	i	i
COc1ccc(Nc2nc3ccccc3n3nnnc23)cc1	13*	i	i	i	i	i	i	i	i
CC(C)(C)OC(=O)N1CCC(CNC(=O)c2ccc(F)cc2)CC1	35*	i	i	i	i	i	i	i	i
COc1cccc(N2CCN(c3ccc4nnc(CCC(=O)Nc5ccccn5)n4n3)CC2)c1	7.5*	i	i	i	i	i	i	i	i
COc1ccc(NC(=O)c2cccnn2)cc1	i	i	i	i	i	·	·	·	·
Cc1ccc2[nH]cc(C(=O)CCl)c2c1	7.4*	i	i	i	i	i	i	i	i
O=C(Cn1cc2c(n1)CCCCC2)N1CCc2ccccc2C1	i	i	i	i	i	·	·	·	·

Screens as filed in PubChem BioAssay.
